ChEMBL document CHEMBL1127619, “Synthesis of naltrexone-derived delta-opioid antagonists. Role of conformation of the delta address moiety” (J Med Chem, 1994)

Tests used:
[1] = target: Kappa-type opioid receptor (Cavia porcellus, UniProt P41144); test: Tested for binding activity against kappa opioid receptor using [3H]U-69593 ligand
In short: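 Guinea pig brain membranes; competition of test ligand against the tritiated radioligand selective for each site: [3H]DPDPE (δ1), [3H]U69593 (κ), [3H]DAMGO (μ). Ki values derived from the competition curves.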

[2] = target: Mu-type opioid receptor (Cavia porcellus) (UniProt P97266); conditions: 100 nM
Sequence of Mu-type opioid receptor (Cavia porcellus) (P97266 whole entry): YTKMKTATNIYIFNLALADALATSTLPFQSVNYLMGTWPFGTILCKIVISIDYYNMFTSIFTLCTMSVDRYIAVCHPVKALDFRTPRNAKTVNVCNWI

[3] = target: Delta-type opioid receptor (Mus musculus) (UniProt P32300); conditions: 100 nM
Sequence of Delta-type opioid receptor (Mus musculus) (P32300 whole entry): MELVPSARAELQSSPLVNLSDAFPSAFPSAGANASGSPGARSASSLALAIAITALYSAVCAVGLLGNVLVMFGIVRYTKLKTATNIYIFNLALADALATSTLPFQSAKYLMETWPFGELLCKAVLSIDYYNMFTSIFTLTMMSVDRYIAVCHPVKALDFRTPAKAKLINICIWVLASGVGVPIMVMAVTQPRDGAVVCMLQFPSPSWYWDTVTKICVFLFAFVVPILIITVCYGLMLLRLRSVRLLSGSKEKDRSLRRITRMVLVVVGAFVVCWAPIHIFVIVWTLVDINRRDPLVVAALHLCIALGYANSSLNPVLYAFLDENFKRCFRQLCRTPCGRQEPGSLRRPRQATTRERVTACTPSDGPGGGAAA

[4] = target: Kappa-type opioid receptor (Cavia porcellus) (UniProt P41144); conditions: 100 nM
Sequence of Kappa-type opioid receptor (Cavia porcellus) (P41144 whole entry): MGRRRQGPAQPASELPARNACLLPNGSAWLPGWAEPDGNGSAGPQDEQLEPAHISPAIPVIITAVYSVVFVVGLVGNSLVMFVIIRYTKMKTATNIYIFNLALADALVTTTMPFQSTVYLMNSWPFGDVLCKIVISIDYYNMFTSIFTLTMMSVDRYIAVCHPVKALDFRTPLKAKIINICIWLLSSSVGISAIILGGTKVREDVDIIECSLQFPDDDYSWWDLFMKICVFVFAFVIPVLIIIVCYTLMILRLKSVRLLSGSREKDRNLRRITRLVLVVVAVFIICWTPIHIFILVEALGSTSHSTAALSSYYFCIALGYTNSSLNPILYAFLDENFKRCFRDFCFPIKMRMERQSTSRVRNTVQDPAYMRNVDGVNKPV

[5] = target: T1, Delta-type opioid receptor (Rattus norvegicus, UniProt P33533); test: Tested for binding activity against delta1 opioid receptor using [3H]DPDPE ligand
T1 sequence (P33533 whole entry): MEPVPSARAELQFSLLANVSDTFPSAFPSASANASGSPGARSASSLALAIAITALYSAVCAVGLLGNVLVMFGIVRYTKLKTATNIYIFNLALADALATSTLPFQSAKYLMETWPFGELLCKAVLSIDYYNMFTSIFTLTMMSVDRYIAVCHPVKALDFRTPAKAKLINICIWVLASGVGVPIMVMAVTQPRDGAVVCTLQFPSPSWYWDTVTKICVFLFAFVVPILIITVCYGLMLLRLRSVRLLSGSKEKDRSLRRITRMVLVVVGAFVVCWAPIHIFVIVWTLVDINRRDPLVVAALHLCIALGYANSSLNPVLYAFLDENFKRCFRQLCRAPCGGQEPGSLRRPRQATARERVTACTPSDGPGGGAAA

[6] = tested on: Mus musculus; test: Antagonism of antinociceptive effect of kappa receptor selective agonist U-50,488 in mice, icv (treated); type: functional; conditions: central
In short: (§1)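 Mice received 2 nmol antagonist icv, timed with the icv agonist so the antagonist peak (20 min) coincided with the centre of the tail-flick observation period. Treated ED50 is in nmol/mouse for DPDPE and DSLET and in µmol/kg for morphine and U50488. ED50 ratio is treated over control.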

[7] = tested on: Mus musculus; test: Antagonism of antinociceptive effect of delta 2 selective agonist DSLET in mice, icv (treated); type: functional; conditions: central
[8] = species: Mus musculus; test: Antagonism of antinociceptive effect of delta 2 selective agonist DSLET in mice (control); type: functional
In short: (§2)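 Mouse tail-flick assay; agonist given icv without antagonist pretreatment, timed so its peak effect fell at the centre of the observation period. Control ED50 derived, expressed as nmol/mouse for DPDPE and DSLET and as µmol/kg for morphine and U50488.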

[9] = tested on: Mus musculus; test: Antagonism of antinociceptive effect of delta 1 selective agonist DPDPE in mice, icv (treated); type: functional; conditions: central
[10] = tested on: Mus musculus; test: Antagonism of antinociceptive effect of mu receptor selective agonist morphine in mice, icv (treated); type: functional; conditions: central; in short: as §1
[11] = species: Mus musculus; test: Antagonism of antinociceptive effect of delta 1 selective agonist DPDPE in mice (control); type: functional; in short: as §2
[12] = target: Kappa-type opioid receptor (Cavia porcellus) (UniProt P41144); conditions: 100 nM; remark: listed apart in the source
[13] = species: Mus musculus; test: Antagonism of antinociceptive effect of kappa receptor selective agonist U-50,488 in mice (control); type: functional; in short: as §2
[14] = target: T1, Delta-type opioid receptor; test: Tested for binding activity against delta opioid receptor using [3H]naltridole ligand
[15] = species: Mus musculus; test: Antagonism of antinociceptive effect of mu receptor selective agonist morphine in mice (control); type: functional; in short: as §2

Sequence of Kappa-type opioid receptor (P41144 whole entry): as the sequence (P41144 whole entry) above

Row | Structure (SMILES) | Ki [1] [nM] | Ke [2] [nM] | Ke [3] [nM] | Ke [4] [nM] | other results
1 | O=C1[C@@H](Cc2ccccc2)C[C@@]2(O)[C@H]3Cc4ccc(O)c5c4[C@@]2(CCN3CC2CC2)[C@H]1O5 | 25 | 21 | 1.5 |  | 
2 | Oc1ccc2c3c1O[C@H]1[C@H](Nc4ccccc4)CC[C@@]4(O)[C@@H](C2)N(CC2CC2)CC[C@]314 | 2.2 | 1.3 | 100 | 6 | 
3 | O=C1/C(=C/c2ccccc2)C[C@@]2(O)[C@H]3Cc4ccc(O)c5c4[C@@]2(CCN3CC2CC2)[C@H]1O5 [BNTX] | 5.9 | 8.3 | 2.9 | 100 | 
4 | O=C1/C(=C\c2ccccc2)C[C@@]2(O)[C@H]3Cc4ccc(O)c5c4[C@@]2(CCN3CC2CC2)[C@H]1O5 | 66 |  | 24 | 53 | 
5 | Oc1ccc2c3c1O[C@H]1c4[nH]c5ccccc5c4C[C@@]4(O)[C@@H](C2)N(CC2CC2)CC[C@]314 [NALTRINDOLE] |  |  |  |  | Ki [5]: 0.0072 nM
6 | O=C1[C@@H]2Oc3c(O)ccc4c3[C@@]23CCN(CC2CC2)[C@H](C4)[C@]3(O)CC12Cc1ccccc1C2 | 12.5 | 4.2 | 0.78 |  | ED50 [6]: 12.2 µmol/kg; ED50 [7]: 2.8 µmol/kg; ED50 [8]: 0.7 uM mouse-1; ED50 [9]: 46.3 µmol/kg; ED50 [10]: 21.1 µmol/kg; ED50 [11]: 6.4 uM mouse-1; Ke [12]: 105 nM; ED50 [13]: 8.6 uM mouse-1; Ki [14]: 0.047 nM; ED50 [15]: 6.9 uM mouse-1
7 | Oc1ccc2c3c1O[C@H]1[C@@H](Nc4ccccc4)CC[C@@]4(O)[C@@H](C2)N(CC2CC2)CC[C@]314 | 2.2 | 3.2 | 8.8 | 100 | 
8 | Oc1ccc2c3c1O[C@H]1C4(CC[C@@]5(O)[C@@H](C2)N(CC2CC2)CC[C@]315)Oc1ccccc1O4 | 25 | 40 |  |  | 
